This note sets out measurements from ChEMBL document CHEMBL1671787, “2-Aminothiazoles as therapeutic leads for prion diseases” (J Med Chem, 2011).

Data set [1] in a line: Antiprion activity against PrPsc infected in dividing mouse ScN2a-cl3 cells assessed as reduction in prion load after 5 days by ELISA. The data set is classed as cell-based. Conditions: N2a-cl3, 120 h; call rule not given here. The gist of the method: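 ScN2a (RML-infected N2a) cells seeded at 40,000 cells/well in MEM with 10% FBS, GlutaMax, 500 µg/mL geneticin. Compounds added 4 h after seeding, 0.5% final DMSO. Incubated 5 days at 37 °C, 5% CO2. Lysates captured on D18-coated ELISA plates overnight at 4 °C, then HRP-D13 antibody 1 h. EC50 is the mean of three determinations.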
On the technique in general: In an ELISA, binding on a coated surface is turned into a signal by an enzyme label.

The subject of a further data set is Liver microsomes. As to the kind of experiment: Metabolic stability in rat liver microsomes assessed as half life by LC-MS/MS analysis. The data set is classed as ADME, Microsome. The method, boiled down:
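Compound at 1 µM final (0.6% acetonitrile, 0.01% DMSO) in PBS pH 7.4. Incubated with rat hepatic microsomes (~0.3 mg/mL), 1 mM NADPH and 4 mM UDPGA or PBS at 37 °C. Samples taken at 0, 1, 10, 30 and 60 min and quenched in acetonitrile with carbamazepine internal standard. Remaining parent measured by LCMS; duplicate incubations. Midazolam and 4-nitrophenol served as controls.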
On the technique in general: Liver microsomes are vesicles of endoplasmic reticulum, rich in cytochrome P450 enzymes.

The test system of data set [2] is Brain. The data set is described as follows: Drug uptake in FVB mouse brain at 40 to 210 mg/kg/day, po administered as part of liquid diet for 3 days. The data set is classed as ADME, organism-based. Further details: route oral. The settings on record: in vivo, 72 h. The gist of the method: (§1)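 Wild-type FVB mice (~25 g), three per dose group sharing a cage. Compound was dissolved in PEG400 and diluted into a liquid diet of homogenized rodent feed, cocoa and water. Diet given ad libitum for 3 days; daily dose estimated from ~20 mL/day intake. Doses were 0, 40, 80, 130 or 210 mg/kg/day. After CO2 euthanasia, brain was homogenized with four-fold water and measured by LC-MS.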

In data set [3] the test system is MDCK. The data set is described as follows: Permeability across basolateral to apical side MDR1-expressing MDCK cells. The class given is ADME, cell-based, Canis lupus familiaris. The settings on record: dog. The method, boiled down:
(§2)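 MDR1-MDCK monolayers grown 5–10 days on 1 µm filters. Compound at 10 µM in HBSS pH 7.4 with 25 mM HEPES and 0.05% PS80, added to the apical or basolateral donor chamber. Receiver samples taken every 20 min and quantified by HPLC/UV/MS. Permeability coefficients calculated per interval and averaged; run in duplicate.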

The test system of data set [4] is Brain. As to the kind of experiment: Drug uptake in FVB mouse brain at 130 mg/kg/day, po administered as part of liquid diet for 3 days. The class given is ADME, organism-based. Further details: route oral. The settings on record: in vivo, 72 h. The method, boiled down: as §1
In data set [5] the test system is MDCK. The data set is described as follows: Permeability across apical to basolateral side MDR1-expressing MDCK cells. The settings on record: dog. The data set is classed as ADME, cell-based, Canis lupus familiaris. The gist of the method: as §2
In the next data set the test system is Nucleic Acid. As to the kind of experiment: Ratio of drug level in FVB mouse to EC50 for PrPsc. The method, boiled down:
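Brain (and plasma) levels in wild-type FVB mice given 0, 40, 80, 130 or 210 mg/kg/day for 3 days in liquid rodent diet (PEG400 stock diluted with feed, cocoa, water), 3 mice per dose. At an arbitrary point after feeding (pseudo steady-state), brain homogenised and assayed by LC-MS. Levels set against the mean EC50 from 3 determinations in ScN2a-cl3 cells (5-day PrPSc ELISA).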

Consider `c1ccc(-c2csc(Nc3cc4ccccc4cn3)n2)cc1`, for which the EC50 in data set [1] stood at 3080 nM. Same read-out and setting: in the case of `Cc1ccnc(Nc2nc(-c3cc(-c4ccccc4)no3)cs2)c1` it was 1270 nM; in that of `COc1ccc(-c2csc(Nc3cc4ccccc4cn3)n2)cc1`, 340 nM. With `COc1ccc(-c2csc(Nc3cnccn3)n2)cc1OC`, the EC50 in data set [1] was 15600 nM. With `COc1cc2c(cc1OC)-c1nc(Nc3ccc(C)cn3)sc1C2`, the EC50 in data set [1] is 5590 nM. As for `c1ccc(-c2cc(-c3csc(Nc4ccncc4)n3)on2)cc1`, the EC50 in data set [1] is 4420 nM. `COc1ccc(Nc2nc(-c3ccc(OC)c(OC)c3)cs2)nc1`: the t1/2 in the data set on Liver microsomes was 45 min. Take `FC(F)(F)Oc1ccc(-c2csc(Nc3cc4ccccc4cn3)n2)cc1`: the EC50 in data set [1] is over 32000 nM. Same read-out and setting: in the case of `COc1ccc(-c2csc(Nc3cc(C)ccn3)n2)cc1OC` it was 1000 nM. The same measure, in the same setting: with `COc1ccc(-c2csc(Nc3cccc(C)n3)n2)cc1OC` the figure was 3010 nM; with `Cc1ccc(Nc2nc(-c3ccc(-c4ccccn4)s3)cs2)nc1`, 1230 nM.

Regarding `Cc1ccc(Nc2nc(-c3cc(-c4ccccc4)no3)cs2)nc1`, the Drug uptake result in the data set on Brain [2] and in the data set with Brain [4] was “Active” each time. In addition, the EC50 in data set [1] amounted to 940 nM. Further, the results for the permeability in the data set on MDCK [3] and with MDCK [5] were 8.3 ×10⁻⁶ cm/s and 6.8 ×10⁻⁶ cm/s, respectively. In the data set on Liver microsomes, the t1/2 turned out to be 151 min. In addition, the Ratio in the data set with Nucleic Acid is 25.

Take `FC(F)(F)c1csc(Nc2cc3ccccc3cn2)n1`: the EC50 in data set [1] turned out to be 8660 nM.

Consider `COc1ccc(NC(=O)c2csc(Nc3ccc(C)cn3)n2)cc1OC`, for which, in data set [1], the EC50 was 2440 nM.

On to `c1ccc(-c2cc(-c3csc(Nc4ccccn4)n3)on2)cc1`, for which the EC50 in data set [1] was found to be 600 nM.

Turning to `COc1ccc(-c2csc(C(=O)Nc3cc4ccccc4cn3)n2)cc1OC`, the EC50 in data set [1] is over 10000 nM. For `COc1ccc(-c2csc(Nc3cccc4ccccc34)n2)cc1OC`, in data set [1], the EC50 was over 32000 nM.

As for `CNc1nc(-c2ccc(OC)c(OC)c2)cs1`, the EC50 in data set [1] is over 32000 nM. The same measure, in the same setting: in the case of `COc1ccc(Nc2nc(-c3cc(-c4ccccc4)no3)cs2)nc1` it was 230 nM; in that of `Cc1cccc(Nc2nc(-c3cc(-c4ccccc4)no3)cs2)n1`, 820 nM; in that of `Cc1ccc(Nc2nc(C)cs2)nc1`, over 32000 nM.

For `Cc1ccc(Nc2nc(-c3ccncc3)cs2)nc1`, in data set [1], the EC50 worked out at 1570 nM. Besides, the permeability worked out at 42.3 ×10⁻⁶ cm/s with MDCK [3] and 32.6 ×10⁻⁶ cm/s in the data set on MDCK [5]. Besides, the t1/2 in the data set with Liver microsomes is reported as 20 min.

In the case of `Cc1csc(Nc2cc3ccccc3cn2)n1`, the EC50 in data set [1] is over 32000 nM. Turning to `COc1ccc(-c2csc(NC(=O)c3cc4ccccc4cn3)n2)cc1OC`, the EC50 in data set [1] came to 8180 nM.

For `COc1ccc(-c2csc(Nc3cc4ccccc4cn3)n2)cc1OC`, the t1/2 in the data set on Liver microsomes came out at 83 min.

Take `COc1ccc(-c2csc(Nc3ncccc3C)n2)cc1OC`: the EC50 in data set [1] was determined as 7290 nM. The same measure, in the same setting: in the case of `COc1ccc(-c2csc(N(C(C)=O)c3cc4ccccc4cn3)n2)cc1OC` it was 81 nM; in that of `c1ccc(-c2cc(-c3csc(Nc4cc5ccccc5cn4)n3)on2)cc1`, 800 nM. With `c1ccc(-c2ccc(-c3csc(Nc4cc5ccccc5cn4)n3)s2)nc1`, the EC50 in data set [1] was determined as 2010 nM. For the molecule `COc1ccc(-c2csc(Nc3ccc(C(F)(F)F)cn3)n2)cc1OC`, the EC50 in data set [1] was determined as 2530 nM. The values for the permeability with MDCK [3] and with MDCK [5] were 8.7 ×10⁻⁶ cm/s and 9.4 ×10⁻⁶ cm/s, respectively. Moreover, in the data set with Liver microsomes, the t1/2 turned out to be 150 min. In the case of `COc1ccc(-c2csc(Nc3ccc4ccccc4c3)n2)cc1OC`, the EC50 in data set [1] was 390 nM. Same read-out and setting: in the case of `COc1ccc(-c2csc(N(C)c3cc4ccccc4cn3)n2)cc1OC` it was 140 nM; in that of `Cc1ccc(Nc2nc(-c3ccccn3)cs2)nc1`, 860 nM. For `Cc1ccc(Nc2nc(-c3c(-c4ccccc4)noc3C)cs2)nc1`, in data set [1], the concentration for a half-maximal effect (EC50) was over 26000 nM. Also, the values for the permeability in the data set on MDCK [3] and in the data set on MDCK [5] were 8.6 ×10⁻⁶ cm/s and 11.2 ×10⁻⁶ cm/s, respectively. Besides, the t1/2 in the data set with Liver microsomes is recorded as 19 min. Consider `Cc1ccc(Nc2nc(-c3ccccc3)cs2)nc1`, for which, in data set [1], the concentration for a half-maximal effect (EC50) stood at 7880 nM. Further, the t1/2 in the data set with Liver microsomes was 10 min. Consider `COc1ccnc(Nc2nc(-c3cc(-c4ccccc4)no3)cs2)c1`, for which, in data set [1], the EC50 was 250 nM. Still for that read-out and setting: in the case of `COc1ccc(-c2csc(Nc3ncccn3)n2)cc1OC` it was 3930 nM.

Take `COc1ccc(-c2csc(Nc3ccc4ccccc4n3)n2)cc1OC`: the EC50 in data set [1] is 430 nM. Also, the permeability in the data set with MDCK [3] was determined as 8.9 ×10⁻⁶ cm/s; in the data set with MDCK [5], 9.2 ×10⁻⁶ cm/s. Moreover, in the data set with Liver microsomes, the t1/2 was determined as 69 min. Consider `COc1ccc(-c2csc(Nc3ccc(C)cn3)n2)cc1OC`, for which the EC50 in data set [1] was 790 nM. As to `COc1ccccc1-c1csc(Nc2ccc(C)cn2)n1`, the EC50 in data set [1] is over 29000 nM. Still for that read-out and setting: with `c1ccc2cc(Nc3nc(-c4ccncc4)cs3)ncc2c1` the figure was 310 nM. For the molecule `Cc1ccc(Nc2nc3c(s2)Cc2ccccc2-3)nc1`, the EC50 in data set [1] was 2440 nM. Consider `COc1ccc(-c2csc(Nc3ccc(C)cn3)n2)cc1`, for which the EC50 in data set [1] came to 3030 nM.

One may read the EC50 as the midpoint of the concentration-response curve.
